The target of series [1] is T1, Amine oxidase [flavin-containing] A (Homo sapiens, UniProt P21397).
T1 sequence (P21397 whole entry): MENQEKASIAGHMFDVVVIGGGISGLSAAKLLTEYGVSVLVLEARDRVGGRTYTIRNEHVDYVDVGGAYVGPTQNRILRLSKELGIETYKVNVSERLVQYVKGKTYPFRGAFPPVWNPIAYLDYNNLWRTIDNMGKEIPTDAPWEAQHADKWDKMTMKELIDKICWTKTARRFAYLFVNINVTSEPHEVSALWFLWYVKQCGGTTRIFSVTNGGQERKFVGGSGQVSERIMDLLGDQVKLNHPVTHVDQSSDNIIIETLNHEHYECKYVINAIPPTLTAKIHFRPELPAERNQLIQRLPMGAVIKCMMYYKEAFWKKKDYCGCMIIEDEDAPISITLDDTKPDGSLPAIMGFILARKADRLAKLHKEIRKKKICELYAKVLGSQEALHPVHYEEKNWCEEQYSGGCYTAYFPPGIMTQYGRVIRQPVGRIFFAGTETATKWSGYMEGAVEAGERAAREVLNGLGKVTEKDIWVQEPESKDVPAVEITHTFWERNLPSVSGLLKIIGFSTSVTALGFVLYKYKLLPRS
The series can be described thus: Inhibition of human recombinant MAO-A expressed in insect cells microsomes assessed as inhibition of 4-hydroxyquinoline formation using kynuramine as substrate incubated for 20 mins by fluorescence spectrophotometry analysis. The method, boiled down: (§1)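 Recombinant human MAO-A and MAO-B as enzyme sources with kynuramine as non-selective substrate; product 4-hydroxyquinoline read by fluorescence spectrophotometry. Activity measured across a range of inhibitor concentrations, sigmoidal rate vs log[inhibitor] curves fitted for IC50; triplicate measurements, mean ± SD. Top concentration tested 100 µM. SI taken as IC50(MAO-A)/IC50(MAO-B).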

The species named for another series is Homo sapiens. Briefly: Selectivity index, ratio of IC50 for human recombinant MAO-A expressed in insect cells microsomes to IC50 for human recombinant MAO-B expressed in insect cells microsomes. In a few lines: as §1
Series [2] addresses T2, Amine oxidase [flavin-containing] B (Homo sapiens, UniProt P27338).
T2 sequence (P27338 whole entry): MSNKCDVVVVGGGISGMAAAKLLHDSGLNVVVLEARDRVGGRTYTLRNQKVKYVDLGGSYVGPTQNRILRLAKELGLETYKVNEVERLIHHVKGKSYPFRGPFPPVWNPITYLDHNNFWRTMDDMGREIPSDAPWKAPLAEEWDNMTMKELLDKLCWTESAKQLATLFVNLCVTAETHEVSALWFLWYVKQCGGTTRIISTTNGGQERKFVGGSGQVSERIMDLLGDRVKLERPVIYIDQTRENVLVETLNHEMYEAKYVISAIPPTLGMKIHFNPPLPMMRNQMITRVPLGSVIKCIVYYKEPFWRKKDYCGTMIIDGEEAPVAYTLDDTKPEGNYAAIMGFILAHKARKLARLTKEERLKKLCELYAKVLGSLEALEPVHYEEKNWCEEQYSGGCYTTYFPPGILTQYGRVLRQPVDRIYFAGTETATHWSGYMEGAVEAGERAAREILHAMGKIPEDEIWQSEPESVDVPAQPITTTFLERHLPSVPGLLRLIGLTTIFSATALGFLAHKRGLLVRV
Format: cell-based.

The target of series [3] is T2, Amine oxidase [flavin-containing] B. Briefly: Reversible inhibition of human recombinant MAO-B expressed in insect cells microsomes assessed as enzyme residual activity preincubated at concentration of 4 times IC50 with enzyme for 15 mins followed by dialysis of enzyme-inhibitor mixture for 24 hrs followed by twofold dilution and incubation at concentration of 2 times IC50 with enzyme for 20 mins using kynuramine as substrate by fluorescence ….

Series [4] shares this target. Briefly: Inhibition of human recombinant MAO-B expressed in insect cells microsomes assessed as enzyme residual activity preincubated at concentration of 4 times IC50 with enzyme for 24 hrs followed by twofold dilution and incubation at concentration of 2 times IC50 with enzyme for 20 mins using kynuramine as substrate by fluorescence spectrophotometry (reference value: 100%).

Broadly, the IC50 is the midpoint of a concentration-inhibition curve.

For `NS(=O)(=O)c1ccc(C(=O)NNC(=O)c2ccccc2)cc1`, the IC50 was 62.8 µM in series [1] and greater than 100 µM in series [2]. Besides, the Ratio IC50 in the series listed under Homo sapiens is less than 0.6.
The matching figures for `NS(=O)(=O)c1ccc(-c2nnc(-c3ccccc3)o2)cc1`: 63.9 µM, 0.168 µM and 380.
For `NS(=O)(=O)c1cc(-c2nnc(-c3ccccc3)o2)ccc1Cl`, in that order: greater than 100 µM, 0.439 µM and greater than 228.
For `NS(=O)(=O)c1cccc(-c2nnc(-c3ccc(F)cc3)o2)c1`, in that order: 34.4 µM, 0.975 µM and 35.
Regarding `Cc1ccc(-c2nnc(-c3ccccc3)o2)cc1S(N)(=O)=O`, the IC50 in series [1] was greater than 100 µM; in series [2] it was 0.767 µM. The Ratio IC50 in the series listed under Homo sapiens was greater than 130.
Turning to `Cc1ccc(-c2nnc(-c3cccc(S(N)(=O)=O)c3)o2)cc1`, the IC50 is 61.4 µM in series [1] and 0.571 µM in series [2]. In addition, the Ratio IC50 in the series listed under Homo sapiens stood at 108.
For `NS(=O)(=O)c1ccc(C(=O)NNC(=O)c2ccc(Cl)c(Cl)c2)cc1`, in that order: 13.6 µM, 10.1 µM and 1.3.
Take `N#Cc1ccc(C(=O)NNC(=O)c2ccc(S(N)(=O)=O)cc2)cc1`: the IC50 was 16.1 µM in series [1] and 1.17 µM in series [2]. In the series listed under Homo sapiens, the Ratio IC50 worked out at 14.
For `NS(=O)(=O)c1cccc(-c2nnc(-c3ccc(Cl)cc3)o2)c1`, in that order: greater than 100 µM, 0.21 µM and greater than 476.
On to `NS(=O)(=O)c1ccc(-c2nnc(-c3ccc(Cl)c(Cl)c3)o2)cc1`, for which the Activity worked out at 60% in series [3] and 44% in series [4].
With `NS(=O)(=O)c1ccc(C(=O)NNC(=O)c2ccc(F)cc2)cc1`, the values for the IC50 in series [1] and in series [2] were 39.6 µM and greater than 100 µM, respectively. Besides, the Ratio IC50 in the series listed under Homo sapiens was less than 0.4.
Regarding `N#Cc1ccc(-c2nnc(-c3ccc(S(N)(=O)=O)cc3)o2)cc1`, the results for the IC50 in series [1] and in series [2] were 24.3 µM and 0.318 µM, respectively. In addition, the Ratio IC50 in the series filed under Homo sapiens worked out at 76.
Consider `NS(=O)(=O)c1ccc(C(=O)NNC(=O)c2ccc(Cl)cc2)cc1`, for which the IC50 in series [1] was 55.9 µM; in series [2], 11.7 µM. For the same compound, the Ratio IC50 in the series filed under Homo sapiens is 4.8.
For `NS(=O)(=O)c1ccc(-c2nnc(-c3ccc(F)cc3)o2)cc1`, in that order: 83.8 µM, 0.079 µM and 1060.
The matching figures for `NS(=O)(=O)c1ccc(-c2nnc(-c3ccc(Cl)cc3)o2)cc1`: 68 µM, 0.048 µM and 1420.

(Values after ChEMBL document CHEMBL4304818, “1,3,4-Oxadiazol-2-ylbenzenesulfonamides as privileged structures for the inhibition of monoamine oxidase B” (Bioorg Med Chem Lett, 2019).)
